# Experimental data taken from ChEMBL document CHEMBL4251705, “Y08060: A Selective BET Inhibitor for Treatment of Prostate Cancer” (ACS Med Chem Lett, 2018).
# Active and inactive are the calls of the source. The calls are words filed in the database; no cut-off is given here.
# Tested on: LNCaP
# Assay: Antiproliferative activity against human LNCAP cells after 96 hrs by Cell-Titer glo reagent based luminescence assay
# Type: functional
# Conditions: not given
# How it was run: (§1)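 Cell viability read by CellTiter-Glo luminescence; IC50 derived from the viability data.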
row,IC50 [µM],Structure (SMILES)
1,4.41,COc1cc2c(cc1NS(=O)(=O)c1cc(Br)ccc1OC)OC(C)(C)C(=O)N2

# Tested on: Rattus norvegicus
# Assay: Cmax in Sprague-Dawley rat at 10 mg/kg, po administered as single dose
# Type: ADME, organism-based
# Set-up: dose 10 mg/kg, route oral
# Conditions: in vivo
# How it was run: (§2)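 Compound formulated in 5% DMSO, 40% PEG400 and 55% saline. Values are the mean of three independent experiments.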
row,Cmax [ng/mL],Structure (SMILES)
1,926,COc1cc2c(cc1NS(=O)(=O)c1cc(Br)ccc1OC)OC(C)(C)C(=O)N2

# Tested on: Rattus norvegicus
# Assay: AUC (0 to infinity) in Sprague-Dawley rat at 2 mg/kg, iv
# Type: ADME, organism-based
# Set-up: dose 2 mg/kg, route intravenous, time infinity
# Conditions: in vivo
# How it was run: as §2
row,AUC [ng·h/mL],Structure (SMILES)
1,1223.82,COc1cc2c(cc1NS(=O)(=O)c1cc(Br)ccc1OC)OC(C)(C)C(=O)N2

# Biological target: T1, Bromodomain-containing protein 4 (Homo sapiens, UniProt O60885)
# Assay: Inhibition of BRD4 BD1 in human LNCAP cells assessed as decrease in c-MYC mRNA levels at 5 uM after 48 hrs by qRT-PCR method
# Type: cell-based
# Conditions: not given
# How it was run: (§3)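 LNCaP cells treated with vehicle or compound at 5 μM for 48 h. Full-length AR, PSA, KLK2, TMPRSS2 and c-MYC transcripts quantified by qRT-PCR. Mean ± SD (n = 3) from one of three independent experiments; significance by two-tailed Student's t test.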
row,inhibition,Structure (SMILES)
1,Active,COc1cc2c(cc1NS(=O)(=O)c1cc(Br)ccc1OC)OC(C)(C)C(=O)N2

# Tested on: not listed separately
# Assay: AUC (0 to t) in Sprague-Dawley rat at 2 mg/kg, iv
# Type: ADME, organism-based
# Conditions: in vivo
# How it was run: as §2
row,AUC(0-t) [ng·h/mL],Structure (SMILES)
1,1200,COc1cc2c(cc1NS(=O)(=O)c1cc(Br)ccc1OC)OC(C)(C)C(=O)N2

# Biological target: CREB-binding protein/Histone acetyltransferase p300 (Homo sapiens) (UniProt Q09472+Q92793)
# Sequence (Q09472 whole entry, looked up, the tested form may be a part): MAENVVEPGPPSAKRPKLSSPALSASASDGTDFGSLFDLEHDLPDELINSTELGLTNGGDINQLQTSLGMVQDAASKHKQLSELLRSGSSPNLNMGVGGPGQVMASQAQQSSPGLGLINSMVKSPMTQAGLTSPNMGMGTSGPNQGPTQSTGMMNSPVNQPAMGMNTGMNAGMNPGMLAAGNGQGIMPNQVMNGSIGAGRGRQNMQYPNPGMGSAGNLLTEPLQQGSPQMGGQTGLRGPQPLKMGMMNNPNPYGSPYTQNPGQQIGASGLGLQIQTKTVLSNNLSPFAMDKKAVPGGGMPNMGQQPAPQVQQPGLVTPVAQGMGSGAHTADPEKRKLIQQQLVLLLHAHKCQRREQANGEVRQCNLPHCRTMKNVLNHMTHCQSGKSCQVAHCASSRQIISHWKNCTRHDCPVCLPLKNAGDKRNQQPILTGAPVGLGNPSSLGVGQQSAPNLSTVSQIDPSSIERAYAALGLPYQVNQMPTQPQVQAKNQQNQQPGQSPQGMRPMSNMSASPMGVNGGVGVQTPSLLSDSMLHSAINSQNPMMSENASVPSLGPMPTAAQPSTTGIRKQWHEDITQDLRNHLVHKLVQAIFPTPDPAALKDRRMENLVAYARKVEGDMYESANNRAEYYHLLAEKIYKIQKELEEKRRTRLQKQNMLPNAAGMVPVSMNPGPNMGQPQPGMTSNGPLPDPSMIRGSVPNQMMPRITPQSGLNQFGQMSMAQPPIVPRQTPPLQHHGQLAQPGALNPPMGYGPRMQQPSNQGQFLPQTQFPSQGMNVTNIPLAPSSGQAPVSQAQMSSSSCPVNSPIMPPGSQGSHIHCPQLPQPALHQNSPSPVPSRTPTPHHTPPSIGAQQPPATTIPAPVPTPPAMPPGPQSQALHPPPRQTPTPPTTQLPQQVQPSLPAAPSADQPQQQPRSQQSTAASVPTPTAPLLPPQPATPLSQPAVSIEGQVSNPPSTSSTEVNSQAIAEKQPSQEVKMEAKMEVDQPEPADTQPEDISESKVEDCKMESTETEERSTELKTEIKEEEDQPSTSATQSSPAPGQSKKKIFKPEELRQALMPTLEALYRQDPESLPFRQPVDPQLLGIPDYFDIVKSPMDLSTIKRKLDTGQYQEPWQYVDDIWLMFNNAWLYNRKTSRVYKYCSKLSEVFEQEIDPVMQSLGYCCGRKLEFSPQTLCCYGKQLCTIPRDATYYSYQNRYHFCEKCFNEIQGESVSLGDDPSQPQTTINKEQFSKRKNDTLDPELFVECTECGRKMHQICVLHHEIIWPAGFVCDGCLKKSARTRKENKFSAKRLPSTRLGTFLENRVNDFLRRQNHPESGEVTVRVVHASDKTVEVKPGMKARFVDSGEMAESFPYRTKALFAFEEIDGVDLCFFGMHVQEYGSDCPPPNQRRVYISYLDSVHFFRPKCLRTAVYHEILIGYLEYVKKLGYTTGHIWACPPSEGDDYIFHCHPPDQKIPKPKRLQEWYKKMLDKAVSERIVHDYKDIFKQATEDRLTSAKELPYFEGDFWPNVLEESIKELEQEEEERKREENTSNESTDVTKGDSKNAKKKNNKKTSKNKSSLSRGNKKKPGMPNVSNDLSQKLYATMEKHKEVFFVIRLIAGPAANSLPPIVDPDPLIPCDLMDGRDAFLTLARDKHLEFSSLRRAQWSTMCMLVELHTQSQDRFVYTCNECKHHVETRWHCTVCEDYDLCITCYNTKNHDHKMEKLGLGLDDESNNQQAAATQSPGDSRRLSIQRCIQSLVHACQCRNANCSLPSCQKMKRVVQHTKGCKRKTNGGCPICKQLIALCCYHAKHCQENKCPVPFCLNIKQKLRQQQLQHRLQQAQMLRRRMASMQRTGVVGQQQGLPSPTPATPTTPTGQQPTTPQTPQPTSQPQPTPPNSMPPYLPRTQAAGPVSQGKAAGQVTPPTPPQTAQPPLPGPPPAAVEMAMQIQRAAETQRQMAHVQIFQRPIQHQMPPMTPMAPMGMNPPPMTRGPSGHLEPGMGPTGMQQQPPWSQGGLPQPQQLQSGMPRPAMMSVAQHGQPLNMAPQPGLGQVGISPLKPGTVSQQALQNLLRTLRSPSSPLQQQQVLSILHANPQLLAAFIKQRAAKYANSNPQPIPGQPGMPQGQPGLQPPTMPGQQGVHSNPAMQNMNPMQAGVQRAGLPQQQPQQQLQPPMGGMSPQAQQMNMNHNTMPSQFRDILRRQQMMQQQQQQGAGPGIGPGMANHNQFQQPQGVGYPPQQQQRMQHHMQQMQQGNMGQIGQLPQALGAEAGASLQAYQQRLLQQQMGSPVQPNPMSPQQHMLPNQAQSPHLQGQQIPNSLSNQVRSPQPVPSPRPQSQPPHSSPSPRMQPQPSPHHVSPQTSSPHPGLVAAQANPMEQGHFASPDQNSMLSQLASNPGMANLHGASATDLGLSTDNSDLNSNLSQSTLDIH
# Sequence (Q92793 whole entry, looked up, the tested form may be a part): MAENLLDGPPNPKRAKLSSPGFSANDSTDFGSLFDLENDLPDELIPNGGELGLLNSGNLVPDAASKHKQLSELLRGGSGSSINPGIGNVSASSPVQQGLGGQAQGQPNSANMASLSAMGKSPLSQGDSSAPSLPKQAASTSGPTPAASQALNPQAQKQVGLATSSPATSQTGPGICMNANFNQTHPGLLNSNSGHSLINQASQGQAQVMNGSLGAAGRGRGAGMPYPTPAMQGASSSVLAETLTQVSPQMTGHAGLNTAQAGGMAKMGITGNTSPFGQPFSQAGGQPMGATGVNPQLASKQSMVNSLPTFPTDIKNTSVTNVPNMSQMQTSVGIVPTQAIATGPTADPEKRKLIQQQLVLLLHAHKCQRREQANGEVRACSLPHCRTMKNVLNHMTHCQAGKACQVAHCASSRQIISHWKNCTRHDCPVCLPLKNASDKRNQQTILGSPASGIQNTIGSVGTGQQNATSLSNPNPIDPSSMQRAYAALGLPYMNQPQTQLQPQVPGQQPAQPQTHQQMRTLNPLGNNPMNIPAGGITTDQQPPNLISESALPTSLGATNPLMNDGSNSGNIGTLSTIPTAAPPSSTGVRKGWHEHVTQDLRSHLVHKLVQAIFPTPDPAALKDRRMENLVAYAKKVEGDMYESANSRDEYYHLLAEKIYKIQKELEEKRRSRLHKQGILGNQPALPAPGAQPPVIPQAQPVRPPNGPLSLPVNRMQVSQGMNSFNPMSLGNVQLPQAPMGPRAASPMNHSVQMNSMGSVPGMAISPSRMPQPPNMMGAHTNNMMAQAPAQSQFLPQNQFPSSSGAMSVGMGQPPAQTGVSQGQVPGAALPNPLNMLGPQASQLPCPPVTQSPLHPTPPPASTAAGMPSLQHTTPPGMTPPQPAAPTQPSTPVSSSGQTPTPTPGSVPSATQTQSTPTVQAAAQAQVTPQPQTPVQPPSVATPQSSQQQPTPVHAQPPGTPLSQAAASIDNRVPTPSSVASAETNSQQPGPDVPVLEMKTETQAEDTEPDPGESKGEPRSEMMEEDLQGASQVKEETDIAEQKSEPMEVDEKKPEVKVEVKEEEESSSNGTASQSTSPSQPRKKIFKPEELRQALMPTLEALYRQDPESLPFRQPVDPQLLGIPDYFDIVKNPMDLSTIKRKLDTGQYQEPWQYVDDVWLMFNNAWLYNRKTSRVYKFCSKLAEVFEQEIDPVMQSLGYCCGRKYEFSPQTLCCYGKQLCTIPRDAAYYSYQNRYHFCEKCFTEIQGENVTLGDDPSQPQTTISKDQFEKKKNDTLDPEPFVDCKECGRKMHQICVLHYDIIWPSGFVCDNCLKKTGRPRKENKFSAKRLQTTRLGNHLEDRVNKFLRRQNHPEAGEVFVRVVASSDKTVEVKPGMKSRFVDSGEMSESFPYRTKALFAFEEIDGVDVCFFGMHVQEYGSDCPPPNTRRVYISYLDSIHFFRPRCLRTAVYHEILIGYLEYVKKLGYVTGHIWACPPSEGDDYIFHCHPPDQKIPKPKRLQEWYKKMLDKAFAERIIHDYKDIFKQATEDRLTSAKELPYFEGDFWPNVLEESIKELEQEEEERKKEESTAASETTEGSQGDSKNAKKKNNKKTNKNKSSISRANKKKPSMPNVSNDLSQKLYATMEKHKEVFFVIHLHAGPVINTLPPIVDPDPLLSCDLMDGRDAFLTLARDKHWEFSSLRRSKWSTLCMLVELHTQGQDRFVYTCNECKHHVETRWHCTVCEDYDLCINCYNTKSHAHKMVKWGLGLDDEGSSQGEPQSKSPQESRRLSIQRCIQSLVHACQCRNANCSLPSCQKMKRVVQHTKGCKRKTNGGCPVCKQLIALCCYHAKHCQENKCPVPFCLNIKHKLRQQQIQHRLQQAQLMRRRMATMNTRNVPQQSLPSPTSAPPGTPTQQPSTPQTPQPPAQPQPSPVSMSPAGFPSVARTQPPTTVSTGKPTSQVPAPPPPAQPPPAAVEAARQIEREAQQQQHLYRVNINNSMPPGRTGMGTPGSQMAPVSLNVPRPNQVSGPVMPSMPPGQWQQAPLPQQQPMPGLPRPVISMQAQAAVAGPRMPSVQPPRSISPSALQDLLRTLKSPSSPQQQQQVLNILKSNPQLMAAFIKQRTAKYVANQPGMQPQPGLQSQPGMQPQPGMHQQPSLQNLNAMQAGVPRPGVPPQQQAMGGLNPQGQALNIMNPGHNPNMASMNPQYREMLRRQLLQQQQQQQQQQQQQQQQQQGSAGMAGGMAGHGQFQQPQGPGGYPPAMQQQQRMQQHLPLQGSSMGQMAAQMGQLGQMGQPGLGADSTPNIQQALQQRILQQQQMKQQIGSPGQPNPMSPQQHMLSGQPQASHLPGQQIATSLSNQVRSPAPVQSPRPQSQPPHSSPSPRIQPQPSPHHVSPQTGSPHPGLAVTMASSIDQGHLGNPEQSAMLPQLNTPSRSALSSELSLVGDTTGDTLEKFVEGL
# Assay: Inhibition of human His6-tagged CBP (R1081 to G1197 residues)/EP300 (A1040 to G1161 residues) expressed in Escherichia coli BL21 (DE3) cells by SYPRO Orange-dye based fluorescence thermal shift assay
# Conditions: not given
row,thermal shift binding activity (active/inactive),Structure (SMILES)
1,Active,COc1cc2c(cc1NS(=O)(=O)c1cc(Br)ccc1OC)OC(C)(C)C(=O)N2

# Tested on: DU-145
# Assay: Antiproliferative activity against human DU145 cells after 96 hrs by Cell-Titer glo reagent based luminescence assay
# Type: functional
# Conditions: DU-145, 96 h
# How it was run: as §1
row,IC50 [µM],Structure (SMILES)
1,23.2,COc1cc2c(cc1NS(=O)(=O)c1cc(Br)ccc1OC)OC(C)(C)C(=O)N2

# Tested on: not listed separately
# Assay: Oral bioavailability in Sprague-Dawley rat at 10 mg/kg administered as single dose
# Type: ADME, organism-based
# Conditions: in vivo
# How it was run: as §2
row,bioavailability [%],Structure (SMILES)
1,61.5,COc1cc2c(cc1NS(=O)(=O)c1cc(Br)ccc1OC)OC(C)(C)C(=O)N2

# Tested on: CWR22R
# Assay: Anticlonogenic activity against human 22Rv1 cells after 14 days by crystal violet staining based assay
# Type: functional, cell-based
# Conditions: not given
row,Structure (SMILES),Activity
1,COc1cc2c(cc1NS(=O)(=O)c1cc(Br)ccc1OC)OC(C)(C)C(=O)N2,Dose-dependent effect

# Biological target: T1, Bromodomain-containing protein 4
# Assay: Binding affinity to human His6-tagged BRD4 BD1 (N44 to E168 residues) expressed in Escherichia coli BL21 (DE3) cells by isothermal titration calorimetry method
# Conditions: not given
row,Kd [µM],Structure (SMILES)
1,0.302,COc1cc2c(cc1NS(=O)(=O)c1cc(Br)ccc1OC)OC(C)(C)C(=O)N2

# Tested on: Rattus norvegicus
# Assay: Half life in Sprague-Dawley rat at 2 mg/kg, iv
# Type: ADME, organism-based
# Conditions: in vivo
# How it was run: as §2
row,t1/2 [h],Structure (SMILES)
1,1.65,COc1cc2c(cc1NS(=O)(=O)c1cc(Br)ccc1OC)OC(C)(C)C(=O)N2

# Biological target: T1, Bromodomain-containing protein 4
# Assay: Inhibition of BRD4 BD1 in human LNCAP cells assessed as decrease in PSA mRNA levels at 5 uM after 48 hrs by qRT-PCR method
# Type: cell-based
# Conditions: not given
# How it was run: as §3
row,inhibition,Structure (SMILES)
1,Active,COc1cc2c(cc1NS(=O)(=O)c1cc(Br)ccc1OC)OC(C)(C)C(=O)N2

# Biological target: T1, Bromodomain-containing protein 4
# Conditions: not given
row,ΔTm [°C],Structure (SMILES)
1,6.6,COc1cc2c(cc1NS(=O)(=O)c1cc(Br)ccc1OC)OC(C)(C)C(=O)N2

# Tested on: not listed separately
# Assay: AUC (0 to t) in Sprague-Dawley rat at 10 mg/kg, po administered as single dose
# Type: ADME, organism-based
# Conditions: in vivo
# How it was run: as §2
row,AUC(0-t) [ng·h/mL],Structure (SMILES)
1,3520,COc1cc2c(cc1NS(=O)(=O)c1cc(Br)ccc1OC)OC(C)(C)C(=O)N2

# Tested on: Rattus norvegicus
# Assay: Cmax in Sprague-Dawley rat at 2 mg/kg, iv
# Type: ADME, organism-based
# Set-up: dose 2 mg/kg, route intravenous
# Conditions: in vivo
# How it was run: as §2
row,Cmax [ng/mL],Structure (SMILES)
1,1000,COc1cc2c(cc1NS(=O)(=O)c1cc(Br)ccc1OC)OC(C)(C)C(=O)N2

# Tested on: not listed separately
# Assay: Apparent volume of distribution in Sprague-Dawley rat at 2 mg/kg, iv
# Type: ADME, organism-based
# Conditions: in vivo, read-out: Vz
# How it was run: as §2
row,Vd [L/kg],Structure (SMILES)
1,4.01,COc1cc2c(cc1NS(=O)(=O)c1cc(Br)ccc1OC)OC(C)(C)C(=O)N2

# Tested on: Rattus norvegicus
# Assay: Tmax in Sprague-Dawley rat at 2 mg/kg, iv
# Type: ADME, organism-based
# Conditions: in vivo
# How it was run: as §2
row,Tmax [min],Structure (SMILES)
1,4.98,COc1cc2c(cc1NS(=O)(=O)c1cc(Br)ccc1OC)OC(C)(C)C(=O)N2

# Tested on: not listed separately
# Assay: Clearance in Sprague-Dawley rat at 2 mg/kg, iv
# Type: ADME, organism-based
# Conditions: in vivo
# How it was run: as §2
row,clearance [mL/min/kg],Structure (SMILES)
1,27.3,COc1cc2c(cc1NS(=O)(=O)c1cc(Br)ccc1OC)OC(C)(C)C(=O)N2

# Tested on: LNCaP C4-2B
# Assay: Antiproliferative activity against human C4-2B cells after 96 hrs by Cell-Titer glo reagent based luminescence assay
# Type: functional
# Conditions: not given
# How it was run: as §1
row,IC50 [µM],Structure (SMILES)
1,3.23,COc1cc2c(cc1NS(=O)(=O)c1cc(Br)ccc1OC)OC(C)(C)C(=O)N2

# Biological target: T1, Bromodomain-containing protein 4
# Assay: Inhibition of BRD4 BD1 in human LNCAP cells assessed as decrease in full length androgen receptor mRNA levels at 5 uM after 48 hrs by qRT-PCR method
# Type: cell-based
# Conditions: not given
# How it was run: as §3
row,inhibition,Structure (SMILES)
1,Active,COc1cc2c(cc1NS(=O)(=O)c1cc(Br)ccc1OC)OC(C)(C)C(=O)N2

# Tested on: not listed separately
# Assay: Mean residence time (0 to t) in Sprague-Dawley rat at 2 mg/kg, iv
# Type: ADME, organism-based
# Conditions: in vivo
# How it was run: as §2
row,MRT last [h],Structure (SMILES)
1,1.17,COc1cc2c(cc1NS(=O)(=O)c1cc(Br)ccc1OC)OC(C)(C)C(=O)N2

# Tested on: Rattus norvegicus
# Assay: AUC (0 to infinity) in Sprague-Dawley rat at 10 mg/kg, po administered as single dose
# Type: ADME, organism-based
# Set-up: dose 10 mg/kg, route oral, time infinity
# Conditions: in vivo
# How it was run: as §2
row,AUC [ng·h/mL],Structure (SMILES)
1,3765.71,COc1cc2c(cc1NS(=O)(=O)c1cc(Br)ccc1OC)OC(C)(C)C(=O)N2

# Tested on: not listed separately
# Assay: Mean residence time (0 to t) in Sprague-Dawley rat at 10 mg/kg, po administered as single dose
# Type: ADME, organism-based
# Conditions: in vivo
# How it was run: as §2
row,MRT last [h],Structure (SMILES)
1,2.6,COc1cc2c(cc1NS(=O)(=O)c1cc(Br)ccc1OC)OC(C)(C)C(=O)N2

# Tested on: Rattus norvegicus
# Assay: Tmax in Sprague-Dawley rat at 10 mg/kg, po administered as single dose
# Type: ADME, organism-based
# Conditions: in vivo
# How it was run: as §2
row,Tmax [h],Structure (SMILES)
1,1.67,COc1cc2c(cc1NS(=O)(=O)c1cc(Br)ccc1OC)OC(C)(C)C(=O)N2

# Tested on: LNCaP C4-2B
# Assay: Anticlonogenic activity against human C4-2B cells at 5 uM after 14 days by crystal violet staining based assay
# Type: functional
# Conditions: not given
row,Structure (SMILES),Activity [%]
1,COc1cc2c(cc1NS(=O)(=O)c1cc(Br)ccc1OC)OC(C)(C)C(=O)N2,<10

# Biological target: T1, Bromodomain-containing protein 4
# Assay: Inhibition of human His6-tagged BRD4 BD1 (N44 to E168 residues) expressed in Escherichia coli BL21 (DE3) cells using H-SGRGK(Ac)GGK(Ac)GLGK(Ac)GGAK(Ac)RHRK-Biotin-OH as substrate after 2.5 hrs by AlphaScreen assay
# Conditions: read-out: IC50
row,IC50 [µM],Structure (SMILES)
1,0.69,COc1cc2c(cc1NS(=O)(=O)c1cc(Br)ccc1OC)OC(C)(C)C(=O)N2

# Tested on: CWR22R
# Assay: Antiproliferative activity against human 22Rv1 cells after 96 hrs by Cell-Titer glo reagent based luminescence assay
# Type: functional
# Conditions: 22Rv1, 96 h
# How it was run: as §1
row,Structure (SMILES),IC50 [µM]
1,COc1cc2c(cc1NS(=O)(=O)c1cc(Br)ccc1OC)OC(C)(C)C(=O)N2,3.38

# Biological target: T1, Bromodomain-containing protein 4
# Assay: Inhibition of BRD4 BD1 in human LNCAP cells assessed as decrease in TMPRSS2 mRNA levels at 5 uM after 48 hrs by qRT-PCR method
# Type: cell-based
# Conditions: not given
# How it was run: as §3
row,inhibition,Structure (SMILES)
1,Active,COc1cc2c(cc1NS(=O)(=O)c1cc(Br)ccc1OC)OC(C)(C)C(=O)N2

# Tested on: PC-3
# Assay: Antiproliferative activity against human PC3 cells after 96 hrs by Cell-Titer glo reagent based luminescence assay
# Type: functional
# Conditions: PC-3, 96 h
# How it was run: as §1
row,IC50 [µM],Structure (SMILES)
1,17.2,COc1cc2c(cc1NS(=O)(=O)c1cc(Br)ccc1OC)OC(C)(C)C(=O)N2

# Tested on: CWR22R
# Assay: Anticlonogenic activity against human 22Rv1 cells at 5 uM after 14 days by crystal violet staining based assay
# Type: functional
# Conditions: not given
row,Structure (SMILES),Activity [%]
1,COc1cc2c(cc1NS(=O)(=O)c1cc(Br)ccc1OC)OC(C)(C)C(=O)N2,<10

# Biological target: T1, Bromodomain-containing protein 4
# Assay: Inhibition of BRD4 BD1 in human LNCAP cells assessed as decrease in KLK2 mRNA levels at 5 uM after 48 hrs by qRT-PCR method
# Type: cell-based
# Conditions: not given
# How it was run: as §3
row,inhibition,Structure (SMILES)
1,Active,COc1cc2c(cc1NS(=O)(=O)c1cc(Br)ccc1OC)OC(C)(C)C(=O)N2

# Tested on: Rattus norvegicus
# Assay: Half life in Sprague-Dawley rat at 10 mg/kg, po administered as single dose
# Type: ADME, organism-based
# Conditions: in vivo
# How it was run: as §2
row,t1/2 [h],Structure (SMILES)
1,1.96,COc1cc2c(cc1NS(=O)(=O)c1cc(Br)ccc1OC)OC(C)(C)C(=O)N2
